Data set [1] concerns TRPM2-overexpressing HEK293 cells. Type of data set: cell-based.
In data set [2] the target is human TRPM2 (Homo sapiens, UniProt O94759). It counts as cell-based. As to conditions: for TRPM2 current amplitudes at fivefold higher concentration: fivefold higher concentrations.
Data set [3] relates to TRPM2. The conditions noted are these: with preincubation; cited from earlier work.
Data set [4] addresses CRAC (Orai1/STIM1) (Homo sapiens, UniProt Q96D31). It counts as cell-based. The conditions noted are these: 2 μM, 30–60 min exposure. The method, boiled down:
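HEK293 cells stably expressing STIM1 were transiently transfected with CRACM1-pIRES2-EGFP and patched 24–48 h later, with EGFP identifying cotransfected cells. External solution contained 10 mM CaCl2 and 10 mM TEA-Cl (pH 7.2, 300 mOsm). Ramps ran −150 to +150 mV over 50 ms. Bath solution was control or supplemented with test compound. Current–voltage relationships were taken at 100 s.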

Data set [5] addresses endogenous TRPM2 (Rattus norvegicus, UniProt E9PTA2). Type of data set: cell-based. The method, boiled down:
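INS-1 cells (RPMI, 10% FBS) were held in standard external Ringer's (pH 7.2) containing the test compound. Whole-cell currents were recorded during the first 60 min, at 21–25 °C. Pipette: 140 mM Cs-glutamate, unbuffered Ca2+, ADPR 100 or 500 μM. Ramps ran −100 to +100 mV (50 ms, 0.5 Hz). Amplitudes at −80 mV and 50 s were expressed as percent inhibition of control and fitted for IC50 and Hill coefficient.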

Data set [6] has as its target mouse TRPM7 (Mus musculus, UniProt Q923J1). Put plainly: Whole-cell patch clamp of TRPM7 currents in tetracycline-inducible HEK293 cells. It counts as cell-based. The conditions noted are these: +80 mV, 200 s. Summed up:
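Tetracycline-inducible HEK293 cells carrying FLAG-murine TRPM7 were induced with 1 μg/mL tetracycline 5–22 h beforehand. Cells were then incubated 15 min in culture medium with 100 nM, 500 nM or 2 μM test compound. Pipette: 140 mM K-glutamate with 10 mM BAPTA. Ramps ran −100 to +100 mV at 0.5 Hz, 21–25 °C. Amplitudes, not capacitance-corrected, were taken at +80 mV and 200 s, normalized, and fitted for IC50 and Hill coefficient.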
(In general: In patch-clamp work, channel activity is measured electrically.)

Data set [7] addresses endogenous TRPM4 (Homo sapiens, UniProt Q8TD43). Put plainly: Whole-cell patch clamp of endogenous TRPM4-like currents in Jurkat T lymphocytes. Type of data set: cell-based. The conditions noted are these: 500 nM. The method, boiled down: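 Jurkat T cells were incubated with 500 nM test compound or none in standard external solution before whole-cell recording. Recordings were made within the first 60 min of incubation. Pipette: Cs-glutamate-based solution with intracellular Ca2+ clamped to 2 μM. Ramps ran −100 to +100 mV (50 ms, 0.5 Hz) from 0 mV, at 21–25 °C. Currents were extracted at −80 mV.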

Data set [8] addresses TRPV1 (Rattus norvegicus, UniProt O35433). Type of data set: cell-based. The conditions noted are these: 500 nM, 10 μM capsaicin. Summed up: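 INS-1 cells were incubated with 500 nM test compound or none in standard external Ringer's solution before whole-cell patch clamp at 21–25 °C. Pipette: 140 mM Cs-glutamate, 8 NaCl, 1 MgCl2, 10 HEPES (pH 7.2), with Ca2+ left unbuffered. Ramps ran −100 to +100 mV over 50 ms at 0.5 Hz from a 0 mV holding potential. Amplitudes were taken at −80 mV.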

The test system of data set [9] is INS-1 cells. Put plainly: Appearance of INS-1 cells during exposure in patch-clamp sessions. Type of data set: cell-based, rat. The method, boiled down:
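Rat insulinoma INS-1 cells were grown at 37 °C, 5% CO2 in RPMI with 10% FBS. During whole-cell patch-clamp sessions at 21–25 °C, cells were held in standard external Ringer's solution with continual exposure to the test compound.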

Entries after “also recorded” stand apart in the source; their conditions may differ. Where two headings read alike, the source gives them in different places.

CRAC (Orai1/STIM1), sequence (Q96D31 whole entry, species assumed): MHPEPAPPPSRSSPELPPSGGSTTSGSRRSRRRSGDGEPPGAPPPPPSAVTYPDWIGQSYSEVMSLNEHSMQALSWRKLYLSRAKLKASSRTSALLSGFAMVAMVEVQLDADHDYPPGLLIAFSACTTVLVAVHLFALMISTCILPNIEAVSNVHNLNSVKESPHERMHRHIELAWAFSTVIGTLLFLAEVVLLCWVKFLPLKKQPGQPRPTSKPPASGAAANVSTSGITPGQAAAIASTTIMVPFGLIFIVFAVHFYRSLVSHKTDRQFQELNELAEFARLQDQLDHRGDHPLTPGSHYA
CRAC (Orai1/STIM1), sequence (Q13586 23-685 partner, species assumed): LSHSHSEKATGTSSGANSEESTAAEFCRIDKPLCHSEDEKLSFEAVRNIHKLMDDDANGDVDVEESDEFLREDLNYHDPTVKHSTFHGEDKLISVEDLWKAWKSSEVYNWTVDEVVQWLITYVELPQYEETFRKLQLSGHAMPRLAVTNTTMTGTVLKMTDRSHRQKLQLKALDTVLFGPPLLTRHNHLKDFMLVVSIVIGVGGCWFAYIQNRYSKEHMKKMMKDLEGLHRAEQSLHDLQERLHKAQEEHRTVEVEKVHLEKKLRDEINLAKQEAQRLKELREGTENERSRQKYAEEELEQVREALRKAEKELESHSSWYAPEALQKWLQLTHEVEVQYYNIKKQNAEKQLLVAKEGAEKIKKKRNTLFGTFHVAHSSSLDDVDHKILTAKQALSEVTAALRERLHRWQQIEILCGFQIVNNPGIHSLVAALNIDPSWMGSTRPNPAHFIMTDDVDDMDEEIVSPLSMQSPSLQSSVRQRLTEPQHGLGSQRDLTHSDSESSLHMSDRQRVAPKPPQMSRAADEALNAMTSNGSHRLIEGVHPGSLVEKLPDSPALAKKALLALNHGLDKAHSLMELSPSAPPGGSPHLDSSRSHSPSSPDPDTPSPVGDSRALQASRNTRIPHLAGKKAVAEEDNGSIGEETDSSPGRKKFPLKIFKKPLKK
human TRPM2, sequence (O94759 whole entry): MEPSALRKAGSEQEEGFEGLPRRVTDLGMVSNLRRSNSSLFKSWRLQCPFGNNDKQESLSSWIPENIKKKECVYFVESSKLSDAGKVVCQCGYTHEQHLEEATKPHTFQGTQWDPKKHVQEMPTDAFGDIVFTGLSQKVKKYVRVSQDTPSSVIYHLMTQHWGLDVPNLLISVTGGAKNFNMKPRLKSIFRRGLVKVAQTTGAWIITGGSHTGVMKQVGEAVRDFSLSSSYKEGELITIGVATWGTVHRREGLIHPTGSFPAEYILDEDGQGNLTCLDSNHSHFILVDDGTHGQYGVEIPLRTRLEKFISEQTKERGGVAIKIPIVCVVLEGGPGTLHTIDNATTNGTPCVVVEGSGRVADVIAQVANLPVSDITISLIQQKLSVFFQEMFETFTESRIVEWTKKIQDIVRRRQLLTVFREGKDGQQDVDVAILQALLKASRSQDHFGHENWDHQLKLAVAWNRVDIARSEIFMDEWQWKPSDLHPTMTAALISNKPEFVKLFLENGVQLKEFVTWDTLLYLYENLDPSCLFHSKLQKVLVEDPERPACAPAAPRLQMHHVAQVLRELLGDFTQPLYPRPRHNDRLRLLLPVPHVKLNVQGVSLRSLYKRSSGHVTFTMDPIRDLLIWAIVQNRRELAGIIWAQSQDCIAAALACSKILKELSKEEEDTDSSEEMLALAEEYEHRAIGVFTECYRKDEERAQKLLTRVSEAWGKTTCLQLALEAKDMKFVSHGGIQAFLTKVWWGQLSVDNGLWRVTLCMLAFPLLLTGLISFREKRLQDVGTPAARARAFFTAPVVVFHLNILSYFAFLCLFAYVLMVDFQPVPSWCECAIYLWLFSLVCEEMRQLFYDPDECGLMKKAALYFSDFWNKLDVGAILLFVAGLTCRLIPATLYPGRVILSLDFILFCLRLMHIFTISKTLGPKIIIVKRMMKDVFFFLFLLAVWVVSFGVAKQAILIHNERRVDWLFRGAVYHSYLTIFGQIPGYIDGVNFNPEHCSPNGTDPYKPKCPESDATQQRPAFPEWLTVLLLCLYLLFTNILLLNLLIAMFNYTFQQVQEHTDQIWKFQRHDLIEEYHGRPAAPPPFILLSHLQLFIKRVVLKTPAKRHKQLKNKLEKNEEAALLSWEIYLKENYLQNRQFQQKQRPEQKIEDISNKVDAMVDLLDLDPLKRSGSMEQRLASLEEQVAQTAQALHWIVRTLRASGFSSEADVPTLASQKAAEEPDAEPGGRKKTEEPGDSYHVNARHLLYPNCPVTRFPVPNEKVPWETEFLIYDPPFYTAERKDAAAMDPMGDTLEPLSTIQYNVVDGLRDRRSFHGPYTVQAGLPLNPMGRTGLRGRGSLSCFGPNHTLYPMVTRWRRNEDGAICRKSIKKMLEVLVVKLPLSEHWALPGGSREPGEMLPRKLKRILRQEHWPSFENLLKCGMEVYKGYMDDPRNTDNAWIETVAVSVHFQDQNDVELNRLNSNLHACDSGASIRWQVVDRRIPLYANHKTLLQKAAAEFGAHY
endogenous TRPM2, sequence (E9PTA2 whole entry): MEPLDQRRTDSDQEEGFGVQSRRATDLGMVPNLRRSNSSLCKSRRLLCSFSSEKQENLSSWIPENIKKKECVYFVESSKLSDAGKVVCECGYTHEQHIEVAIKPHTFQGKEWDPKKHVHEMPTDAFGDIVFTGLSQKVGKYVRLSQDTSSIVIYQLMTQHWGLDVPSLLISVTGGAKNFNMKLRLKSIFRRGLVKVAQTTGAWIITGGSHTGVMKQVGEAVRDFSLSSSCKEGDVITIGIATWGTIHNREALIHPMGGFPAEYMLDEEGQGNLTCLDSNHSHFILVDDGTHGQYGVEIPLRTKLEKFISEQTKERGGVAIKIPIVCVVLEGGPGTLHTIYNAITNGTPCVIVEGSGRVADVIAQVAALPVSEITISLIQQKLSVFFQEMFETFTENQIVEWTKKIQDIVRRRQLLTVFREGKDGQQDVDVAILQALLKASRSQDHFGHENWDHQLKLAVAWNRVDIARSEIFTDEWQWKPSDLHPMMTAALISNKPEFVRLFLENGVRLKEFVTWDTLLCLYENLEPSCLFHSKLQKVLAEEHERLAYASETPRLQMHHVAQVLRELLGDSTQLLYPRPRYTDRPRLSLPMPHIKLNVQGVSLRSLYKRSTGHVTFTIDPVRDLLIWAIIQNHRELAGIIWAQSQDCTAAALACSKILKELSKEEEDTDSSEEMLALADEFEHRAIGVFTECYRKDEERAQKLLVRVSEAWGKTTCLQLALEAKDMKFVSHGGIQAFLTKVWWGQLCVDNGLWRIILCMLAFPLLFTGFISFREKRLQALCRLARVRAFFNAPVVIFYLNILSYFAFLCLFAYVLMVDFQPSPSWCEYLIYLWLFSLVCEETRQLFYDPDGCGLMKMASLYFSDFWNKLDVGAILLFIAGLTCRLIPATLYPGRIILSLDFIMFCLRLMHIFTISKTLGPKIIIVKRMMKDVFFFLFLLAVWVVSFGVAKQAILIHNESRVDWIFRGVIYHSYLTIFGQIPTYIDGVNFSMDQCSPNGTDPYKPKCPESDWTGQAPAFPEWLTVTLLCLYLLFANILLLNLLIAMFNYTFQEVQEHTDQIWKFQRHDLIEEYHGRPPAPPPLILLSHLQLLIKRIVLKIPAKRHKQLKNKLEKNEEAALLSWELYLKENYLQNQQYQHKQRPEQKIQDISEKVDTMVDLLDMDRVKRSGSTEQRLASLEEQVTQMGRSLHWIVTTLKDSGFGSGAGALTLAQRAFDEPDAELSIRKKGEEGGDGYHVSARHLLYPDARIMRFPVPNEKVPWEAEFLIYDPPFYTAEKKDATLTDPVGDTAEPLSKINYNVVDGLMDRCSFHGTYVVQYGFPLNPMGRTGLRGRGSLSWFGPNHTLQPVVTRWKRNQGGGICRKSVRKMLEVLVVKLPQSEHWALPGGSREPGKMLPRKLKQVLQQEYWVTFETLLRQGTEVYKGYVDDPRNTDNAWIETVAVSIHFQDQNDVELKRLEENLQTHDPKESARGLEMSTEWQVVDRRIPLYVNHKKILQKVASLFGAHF
TRPV1, sequence (O35433 whole entry): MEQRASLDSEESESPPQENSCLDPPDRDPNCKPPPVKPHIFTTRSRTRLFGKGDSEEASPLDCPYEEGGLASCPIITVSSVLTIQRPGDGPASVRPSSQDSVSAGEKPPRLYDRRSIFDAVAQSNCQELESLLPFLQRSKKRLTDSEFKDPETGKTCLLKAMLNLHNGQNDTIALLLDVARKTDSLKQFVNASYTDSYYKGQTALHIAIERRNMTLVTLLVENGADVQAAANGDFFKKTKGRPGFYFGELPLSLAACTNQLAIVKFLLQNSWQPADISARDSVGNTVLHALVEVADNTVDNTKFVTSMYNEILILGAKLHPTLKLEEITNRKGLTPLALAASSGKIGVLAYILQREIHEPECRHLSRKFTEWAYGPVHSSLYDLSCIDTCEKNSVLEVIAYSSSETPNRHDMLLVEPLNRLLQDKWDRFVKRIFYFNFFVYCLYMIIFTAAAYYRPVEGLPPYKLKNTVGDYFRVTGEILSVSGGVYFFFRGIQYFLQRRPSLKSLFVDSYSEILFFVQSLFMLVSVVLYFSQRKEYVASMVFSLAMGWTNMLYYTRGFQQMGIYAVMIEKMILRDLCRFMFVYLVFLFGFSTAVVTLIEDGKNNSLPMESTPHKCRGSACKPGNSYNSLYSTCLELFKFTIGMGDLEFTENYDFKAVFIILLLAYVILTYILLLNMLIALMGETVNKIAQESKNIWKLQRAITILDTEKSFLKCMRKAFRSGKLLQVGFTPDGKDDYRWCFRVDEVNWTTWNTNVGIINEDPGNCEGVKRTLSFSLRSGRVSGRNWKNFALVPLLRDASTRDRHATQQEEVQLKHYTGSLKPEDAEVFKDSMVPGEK

As to `O=c1[nH]c2ccccc2n1C1CCN(Cc2ccc(-c3nc4cc5[nH]cnc5cc4nc3-c3ccccc3)cc2)CC1` [Akt inhibitor VIII, 1,3-dihydro-1-(1-((4-(6-phenyl-1H-imidazo[4,5-g]quinoxalin-7-yl)phenyl)methyl)-4-piperidinyl)-2H-benzimidazol-2-one], the “Effect on cell viability at fivefold higher concentration” value in [1] was “affected cell viability”. Also, the “Effect on TRPM2-mediated currents” value in data set [2] (200 nM, 60 min preincubation, 500 μM ADPR) is given as “failed to affect”. Besides, the “TRPM2 current amplitudes at fivefold higher concentration” value in data set [2] (data not shown) is on record as “comparable to control cells”.

`O=C1NCCc2c(OCCCCN3CCCCC3)cccc21` [DPQ, 3,4-dihydro-5-[4-(1-piperidinyl)butoxyl]-1(2H)-isoquinolinone]: the “Effect on TRPM2-mediated currents (ADPR in pipet)” value in data set [2] (PARP-1 inhibitors, 100 μM ADPR, first 60 min) is “did not affect”.

Consider `COc1cc(/C=C/C(=O)CC(=O)/C=C/c2ccc(O)c(OC)c2)ccc1O` [curcumin], for which the “Concentration range blocking TRPM2 currents” value in data set [3] was “low nanomolar range”.

Turning to `O=C(O)CC[C@@H](Cc1ccc(OCc2ccccc2)cc1)NC(=O)CCCCCCc1ccccc1` [sPLA2 inhibitor, 5-(4-benzyloxyphenyl)-4S-(7-phenylheptanoylamino)pentanoic acid], the “Cell death during a 1 h recording session” value in [1] (5–10-fold higher concentrations, data not shown) is reported as “significant cell death”. Further, in data set [2] (5 μM, 100 μM ADPR), the “Effect on TRPM2-mediated currents” value was “lack of effect”.

Take `CC(=O)O[C@H]1C[C@@H]2[C@@]3(C)CCCC(C)(C)[C@@H]3CC[C@@]2(C)[C@@H]2CC=C(C=O)[C@H](C=O)[C@@]12C` [scalaradial]: the “Effect on CRAC currents” value in data set [4] was “no significant inhibition; also recorded: did not significantly affect; also recorded: failed to inhibit”. The “Effect on ADPR-induced currents” value in [5] (0.5–2.0 μM) was “largely abolished”. Further, the “Hill coefficient of INS-1 TRPM2 dose-response fit” value in [5] (−80 mV, 50 s) is recorded as 4. The “Hill coefficient of TRPM7 concentration-response fit” value in data set [6] is on record as 2. Also, the “Effect on TRPM4 current” value in data set [7] is “without affecting the current; also recorded: failed to inhibit”. In addition, the “Incubation time to reach full potency (full onset) of TRPM2 inhibition” value in data set [2] (2 μM scalaradial) is on record as ~ 20 min. Besides, in [2] (2 μM, acute application), the “Effect of acute application on TRPM2 currents” value was “did not significantly affect”. Besides, the “Hill coefficient of TRPM2 concentration-response fit” value in [2] (30–60 min incubation, −80 mV, 100 s) worked out at 1.3. In [2] (added to the cell internally, data not shown), the “Time dependency of TRPM2 inhibition when added internally” value is on record as “not affected”. In addition, the “Time to recovery of TRPM2 currents after drug removal” value in [2] (after 60 min incubation in 2 μM) is given as not above 5 min. Besides, in data set [8], the “Effect on TRPV1 current” value is reported as “does not inhibit; also recorded: failed to inhibit”. Besides, the “Time cells appeared healthy with continual exposure” value in data set [9] (500 nM and lower concentrations) is reported as “at least 1 h”. Moreover, the “Condition of INS-1 cells” value in data set [9] (2 μM) is listed as “rapidly deteriorated”.

Consider `COC[C@H]1OC(=O)c2coc3c2[C@@]1(C)C1=C(C3=O)[C@@H]2CCC(=O)[C@@]2(C)C[C@H]1OC(C)=O` [wortmannin], for which, in data set [1] (fivefold higher concentrations, cell rounding, granule formation, blebbing, data not shown), the “Effect on cell viability at fivefold higher concentration” value is given as “affected cell viability”. Also, the “Effect on TRPM2-mediated currents” value in [2] (20 nM, 60 min preincubation, 500 μM ADPR) was “failed to affect”. The “TRPM2 current amplitudes at fivefold higher concentration” value in [2] (data not shown) is “comparable to control cells”.
